Among the data in ChEMBL document CHEMBL4387724, “2-Pyridineformamide N(4)-ring incorporated thiosemicarbazones inhibit MCF-7 cells by inhibiting JNK pathway” (Bioorg Med Chem Lett, 2019) are IC50 and inhibition of growth values, retold here.

Assay [1] relates to MCF7. Briefly: Cytotoxicity against human MCF7 cells assessed as reduction in cell growth incubated for 72 hrs by MTT assay. It counts as functional, cell-based. Particulars: MCF7, 72 h. A digest of the protocol: (§1)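 Cells grown in DMEM with 10% FBS and penicillin-streptomycin at 37 °C, 5% CO2, seeded at 3000 cells/well and attached overnight. Screening series given at 1, 3, 10, 100 μM; follow-up agent at 100 nM–3 μM; both 72 h, with 0.1% DMSO vehicle. MTT (5 mg/mL stock) added for 3 h at 37 °C, formazan dissolved in DMSO, absorbance read at 570 nm. Viability expressed as % of DMSO-treated wells from replicates.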

Assay [2] has as its system A-375. Nature of the assay: Cytotoxicity against human A375 cells assessed as reduction in cell growth at 1 uM incubated for 72 hrs by MTT assay relative to control. It counts as functional. The settings on record: A-375, 72 h, read-out: GI. The essentials: as §1
On the technique in general: Tetrazolium dyes change colour on reduction, which living cells bring about.

The subject of assay [3] is A-431. Nature of the assay: Cytotoxicity against human A431 cells assessed as reduction in cell growth at 100 uM incubated for 72 hrs by MTT assay relative to control. Particulars: A-431, 72 h, read-out: GI. It is filed as functional. The essentials: as §1
The subject of assay [4] is HeLa. Briefly: Cytotoxicity against human HeLa cells assessed as reduction in cell growth at 30 uM incubated for 72 hrs by MTT assay relative to control. It is filed as functional. The settings on record: read-out: GI.
For assay [5], the system named is A-431. Nature of the assay: Cytotoxicity against human A431 cells assessed as reduction in cell growth incubated for 72 hrs by MTT assay. It counts as functional, cell-based. The settings on record: A-431, 72 h. The essentials:
as §1

The test system of assay [6] is A-431. Briefly: Cytotoxicity against human A431 cells assessed as reduction in cell growth at 30 uM incubated for 72 hrs by MTT assay relative to control. It is filed as functional. The settings on record: A-431, 72 h, read-out: GI.
Assay [7] deals with A-375. Nature of the assay: Cytotoxicity against human A375 cells assessed as reduction in cell growth at 10 uM incubated for 72 hrs by MTT assay relative to control. It is filed as functional. Particulars: A-375, 72 h, read-out: GI. The essentials: as §1
The subject of assay [8] is A-431. Nature of the assay: Cytotoxicity against human A431 cells assessed as reduction in cell growth at 3 uM incubated for 72 hrs by MTT assay relative to control. It is filed as functional. Particulars: A-431, 72 h, read-out: GI. The essentials:
as §1

Assay [9] relates to A-375. Nature of the assay: Cytotoxicity against human A375 cells assessed as reduction in cell growth at 3 uM incubated for 72 hrs by MTT assay relative to control. It is filed as functional. The settings on record: A-375, 72 h, read-out: GI. The essentials: as §1
In assay [10] the test system is MCF7. Nature of the assay: Cytotoxicity against human MCF7 cells assessed as reduction in cell growth at 3 uM incubated for 72 hrs by MTT assay relative to control. It counts as functional. The settings on record: MCF7, 72 h, read-out: GI. The essentials:
as §1

Assay [11] relates to A-431. Briefly: Cytotoxicity against human A431 cells assessed as reduction in cell growth at 10 uM incubated for 72 hrs by MTT assay relative to control. The settings on record: A-431, 72 h, read-out: GI. It is filed as functional. A digest of the protocol:
as §1

Assay [12] deals with A-375. Briefly: Cytotoxicity against human A375 cells assessed as reduction in cell growth incubated for 72 hrs by MTT assay. The settings on record: A-375, 72 h. It counts as functional, cell-based. The essentials: as §1
The subject of assay [13] is MCF7. Nature of the assay: Cytotoxicity against human MCF7 cells assessed as reduction in cell growth at 100 uM incubated for 72 hrs by MTT assay relative to control. It is filed as functional. The settings on record: MCF7, 72 h, read-out: GI. A digest of the protocol:
as §1

The subject of assay [14] is A-375. Briefly: Cytotoxicity against human A375 cells assessed as reduction in cell growth at 100 uM incubated for 72 hrs by MTT assay relative to control. Particulars: A-375, 72 h, read-out: GI. It counts as functional. The essentials:
as §1

For assay [15], the system named is A-431. Nature of the assay: Cytotoxicity against human A431 cells assessed as reduction in cell growth at 1 uM incubated for 72 hrs by MTT assay relative to control. Particulars: A-431, 72 h, read-out: GI. It is filed as functional. The essentials:
as §1

Assay [16] deals with HeLa. Briefly: Cytotoxicity against human HeLa cells assessed as reduction in cell growth at 100 uM incubated for 72 hrs by MTT assay relative to control. It counts as functional. Particulars: read-out: GI. A digest of the protocol: as §1
Assay [17] has as its system HeLa. Nature of the assay: Cytotoxicity against human HeLa cells assessed as reduction in cell growth incubated for 72 hrs by MTT assay. It is filed as functional, cell-based. The essentials: as §1
In assay [18] the test system is MCF7. Briefly: Cytotoxicity against human MCF7 cells assessed as reduction in cell growth at 10 uM incubated for 72 hrs by MTT assay relative to control. The settings on record: MCF7, 72 h, read-out: GI. It counts as functional. The essentials: as §1
For assay [19], the system named is HeLa. Nature of the assay: Cytotoxicity against human HeLa cells assessed as reduction in cell growth at 1 uM incubated for 72 hrs by MTT assay relative to control. It counts as functional. Particulars: read-out: GI. A digest of the protocol: as §1
Assay [20] relates to MCF7. Nature of the assay: Cytotoxicity against human MCF7 cells assessed as reduction in cell growth at 30 uM incubated for 72 hrs by MTT assay relative to control. It is filed as functional. The settings on record: MCF7, 72 h, read-out: GI.
Assay [21] has as its system A-375. Briefly: Cytotoxicity against human A375 cells assessed as reduction in cell growth at 30 uM incubated for 72 hrs by MTT assay relative to control. It counts as functional. The settings on record: A-375, 72 h, read-out: GI.
Assay [22] relates to HeLa. Briefly: Cytotoxicity against human HeLa cells assessed as reduction in cell growth at 10 uM incubated for 72 hrs by MTT assay relative to control. It is filed as functional. The settings on record: read-out: GI. The essentials: as §1
Assay [23] deals with MCF7. Nature of the assay: Cytotoxicity against human MCF7 cells assessed as reduction in cell growth at 1 uM incubated for 72 hrs by MTT assay relative to control. It is filed as functional. Particulars: MCF7, 72 h, read-out: GI. The essentials: as §1
Assay [24] deals with HeLa. Briefly: Cytotoxicity against human HeLa cells assessed as reduction in cell growth at 3 uM incubated for 72 hrs by MTT assay relative to control. It counts as functional. Particulars: read-out: GI. The essentials: as §1

Regarding `N/C(=N\NC(=S)N1CCOCC1)c1ccccn1`, the IC50 (in general, the concentration that gives 50% inhibition) with MCF7 [1] is 4.7 µM; in the assay with A-431 [5], 4.8 µM; in the assay with A-375 [12] it was 0.68 µM; with HeLa [17], 7.3 µM. Also, the inhibition of growth at 1 µM in the assay on A-375 [2] was determined as 26.8%; in the assay with A-431 [15], 29.2%; with HeLa [19], 12.7%; in the assay with MCF7 [23], 14.7%. Also, the inhibition of growth at 100 µM came to 84.6% with A-431 [3], 81.6% in the assay with MCF7 [13], 14% in the assay on A-375 [14] and 87.2% in the assay on HeLa [16]. Also, the inhibition of growth at 30 µM was found to be 82.8% in the assay with HeLa [4], 78.8% in the assay on A-431 [6], 78.1% in the assay with MCF7 [20] and 15% in the assay with A-375 [21]. The inhibition of growth at 10 µM with A-375 [7] was found to be 18.3%; with A-431 [11], 69.4%; with MCF7 [18], 66.7%; with HeLa [22] it was 56.3%. Further, the inhibition of growth at 3 µM amounted to 43.1% with A-431 [8], 19.3% in the assay with A-375 [9], 44.5% with MCF7 [10] and 40% in the assay on HeLa [24].
Regarding `Cc1cccc(/C(N)=N/NC(=S)N2CCCC2)n1`, the IC50 with MCF7 [1] turned out to be 61.8 µM; in the assay with A-431 [5], 4 µM; with A-375 [12], 2.9 µM; with HeLa [17], 2.7 µM. The inhibition of growth at 1 µM with A-375 [2] came out at 13.6%; with A-431 [15], 21%; in the assay on HeLa [19], 8.7%; in the assay on MCF7 [23] it was 17.4%. Besides, the inhibition of growth at 100 µM in the assay with A-431 [3] was 86.8%; in the assay on MCF7 [13] it was 61.8%; in the assay on A-375 [14], 66.3%; with HeLa [16], 80.1%. The inhibition of growth at 30 µM was 74.5% in the assay with HeLa [4], 72.2% with A-431 [6], 40.1% in the assay on MCF7 [20] and 60.8% in the assay with A-375 [21]. Also, the inhibition of growth at 10 µM was 55.9% in the assay on A-375 [7], 67.6% in the assay with A-431 [11], 38.2% in the assay on MCF7 [18] and 79.2% in the assay on HeLa [22]. Moreover, the inhibition of growth at 3 µM with A-431 [8] came to 47.2%; in the assay with A-375 [9], 51.3%; with MCF7 [10], 26.6%; in the assay on HeLa [24], 56.8%.
For the molecule `Cc1ccnc(/C(N)=N/NC(=S)N2CCCC2)c1`, the IC50 in the assay on MCF7 [1] was found to be 1.2 µM; in the assay with A-431 [5], 0.9 µM; with A-375 [12] it was 0.72 µM; with HeLa [17] it was 1.9 µM. For the same molecule, the inhibition of growth at 1 µM amounted to 69% with A-375 [2], 58.5% in the assay on A-431 [15], 25.9% in the assay with HeLa [19] and 49% with MCF7 [23]. Further, the inhibition of growth at 100 µM with A-431 [3] is 86.9%; in the assay with MCF7 [13] it was 87.7%; in the assay with A-375 [14], 88.8%; in the assay on HeLa [16], 88.1%. The inhibition of growth at 30 µM in the assay on HeLa [4] is 86.4%; in the assay on A-431 [6], 84.2%; with MCF7 [20], 82.2%; with A-375 [21], 87.9%. Moreover, the inhibition of growth at 10 µM came to 86% with A-375 [7], 71.2% with A-431 [11], 63.6% in the assay with MCF7 [18] and 67% in the assay on HeLa [22]. Also, the inhibition of growth at 3 µM with A-431 [8] amounted to 63%; in the assay on A-375 [9], 80%; in the assay on MCF7 [10], 57.7%; in the assay on HeLa [24], 52.1%.
